From ChEMBL document CHEMBL2401724, “Synthesis and structure--activity relationships of N²-alkylated quaternary β-carbolines as novel antitumor agents” (Eur J Med Chem, 2013)

Assays:
[1] = system: CWR22R; test: Cytotoxicity against human 22Rv1 cells by MTT assay; type: functional, cell-based
Outline: (§1)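 Cell lines were cultured in 96-well microtitre plates at 37 °C in humidified 5% CO₂. Compounds were dissolved in DMSO, at ≤2% (v/v) final in the growth medium. Viability was read by MTT staining, expressed relative to untreated cells.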

[2] = system: 769-P; test: Cytotoxicity against human 769-P cells by MTT assay; type: functional, cell-based; outline: as §1
[3] = Cytotoxicity against human ECA109 cells by MTT assay; type: functional, cell-based; settings: ECa-109; outline: as §1
[4] = system: HepG2; test: Cytotoxicity against human HepG2 cells by MTT assay; type: functional, cell-based; outline: as §1
[5] = system: SK-OV-3; test: Cytotoxicity against human SKOV3 cells by MTT assay; type: functional, cell-based; outline: as §1
[6] = system: BGC-823; test: Cytotoxicity against human BGC823 cells by MTT assay; type: functional, cell-based; outline: as §1
[7] = system: HT-29; test: Cytotoxicity against human HT-29 cells by MTT assay; type: functional, cell-based; outline: as §1
[8] = system: A-375; test: Cytotoxicity against human A375 cells by MTT assay; type: functional, cell-based; outline: as §1
[9] = Cytotoxicity against mouse LLC cells by MTT assay; type: functional, cell-based; settings: Lewis lung carcinoma; outline: as §1
[10] = system: MCF7; test: Cytotoxicity against human MCF7 cells by MTT assay; type: functional, cell-based; outline: as §1
[11] = Acute toxicity in ip dosed C57BL/6 mouse after 14 days; type: organism-based; settings: in vivo
Outline: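 C57BL/6 mice (9–12 weeks, 18–22 g), single i.p. dose; watched continuously for 2 h, intermittently over 24 h, then occasionally to day 14 for behaviour, deaths and delayed effects. Survivors killed at day 14; heart, liver, kidneys inspected macroscopically, early deaths also examined. LD50 derived graphically.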

[12] = system: Lewis lung carcinoma cell line; test: Antitumor activity against mouse LLC cells allografted in mouse assessed as tumor growth inhibition at 30 mg/kg, ip qd administered for 7 days measured after 21 days relative to control; settings: read-out: TGI
[13] = Antitumor activity against mouse Sarcoma 180 cells allografted in mouse assessed as tumor growth inhibition at 30 mg/kg, ip qd administered for 7 days measured after 21 days relative to control; settings: Sarcoma-180, ip, read-out: TGI

Row | SMILES | IC50 [1] [µM] | IC50 [2] [µM] | IC50 [3] [µM] | IC50 [4] [µM] | IC50 [5] [µM] | IC50 [6] [µM] | IC50 [7] [µM] | IC50 [8] [µM] | IC50 [9] [µM] | IC50 [10] [µM] | LD50 at 336 h [11] [mg/kg] | inhibition in vivo at 30 mg/kg [12] [%] | inhibition in vivo at 30 mg/kg [13] [%]
1 | CC(C)Cn1c2ccccc2c2cc[n+](Cc3ccccc3)cc21 | 9.6 | 11.6 | 35.7 | 36.6 | 27.7 | 60.7 | 87.7 | 28.4 | 8 | 39.2 | – | – | –
2 | CCCCCCn1c2ccccc2c2cc[n+](Cc3ccccc3)cc21 | < 2 | 2.7 | 13.9 | 13.9 | 7.3 | 5.2 | 16 | 6.8 | < 2 | 11.1 | – | – | –
3 | CCCCCCCCn1c2ccccc2c2cc[n+](Cc3ccccc3)cc21 | 2.9 | < 2 | 5.1 | 6.5 | 3.2 | 2.5 | 10.9 | 3.1 | < 2 | 4.1 | – | – | –
4 | Fc1ccc(Cn2c3ccccc3c3cc[n+](Cc4ccccc4)cc32)cc1 | 3.5 | 6 | 35.4 | 23.4 | 10.5 | 6.3 | 28.9 | 4.7 | < 2 | 17.8 | – | – | –
5 | Clc1cccc(Cn2c3ccccc3c3cc[n+](Cc4ccccc4)cc32)c1 | 4.2 | 3.5 | 23.3 | 16.5 | 7.9 | 20.3 | 26.9 | 7 | < 2 | 20.3 | – | – | –
6 | COc1ccc(Cn2c3ccccc3c3cc[n+](Cc4ccccc4)cc32)cc1.[Br-] | 4.8 | 7.6 | 54.3 | 15.9 | 19.9 | 17.8 | 19.2 | 9.5 | 4.2 | 18.7 | 19.5 | – | –
7 | C[n+]1ccc2c3ccccc3n(CCCc3ccccc3)c2c1 | 4.3 | 19.9 | 60 | 90.8 | > 100 | 40.6 | 97.3 | 41.5 | 2.4 | 75.6 | – | – | –
8 | CC[n+]1ccc2c3ccccc3n(CCCc3ccccc3)c2c1 | 2.5 | 34.2 | 55.5 | 92.1 | > 100 | 88 | 54.2 | 45.1 | 4.3 | 98.7 | – | – | –
9 | CCCC[n+]1ccc2c3ccccc3n(CCCc3ccccc3)c2c1 | 3.4 | 13.4 | 41.5 | 45.5 | 15.8 | 15.4 | 62.7 | 12.2 | < 2 | 38.7 | – | – | –
10 | CCCCCC[n+]1ccc2c3ccccc3n(CCCc3ccccc3)c2c1 | 2.2 | 2.5 | 2.5 | 4.3 | < 2 | 2.3 | 2.3 | 2.9 | < 2 | 3.9 | – | – | –
11 | CCCCCCCC[n+]1ccc2c3ccccc3n(CCCc3ccccc3)c2c1 | 4.3 | < 2 | 22.8 | 4.7 | 5.9 | 7.4 | 18.6 | < 2 | < 2 | 2.9 | – | – | –
12 | CCCCCCCCCC[n+]1ccc2c3ccccc3n(CCCc3ccccc3)c2c1 | 6.9 | < 2 | 23.2 | < 2 | 57 | 57 | 31.3 | < 2 | 15.7 | < 2 | – | – | –
13 | O=P1(N(CCCl)CCCl)NCCCO1 (stereo not drawn) [CYCLOPHOSPHAMIDE ANHYDROUS] | – | – | – | – | – | – | – | – | – | – | – | 87.3 | 85.6
